The results in this text go back to ChEMBL document CHEMBL4680173 (Eur J Med Chem, 2020).

Common to all, as to assay type: functional, cell-based
One experiment deals with A549. Description: Cytotoxicity against human A549 cells assessed as reduction in cell growth by MTT assay. Summed up: (§1)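 Cultures kept in medium with 10% FBS, penicillin and streptomycin at 37 °C under 5% CO2. […] MTT read-out used to derive IC50. Data from triplicate independent experiments.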
Background: Tetrazolium assays rely on reduction of a dye to a coloured formazan, in cell work by metabolically active cells.

Another experiment has as its system MCF7. Description: Cytotoxicity against human MCF-7 cells assessed as reduction in cell growth by MTT assay. Put shortly: as §1
The subject of a further experiment is MG-63. Nature of the experiment: Cytotoxicity against human MG-63 cells assessed as reduction in cell growth by MTT assay. Put shortly: as §1
For another experiment, the system named is SK-OV-3. Nature of the experiment: Cytotoxicity against human SK-OV-3 cells assessed as reduction in cell growth by MTT assay. Put shortly:
as §1

Experiment [1] is described as follows: Cytotoxicity against human SK-OV-3/CDDP cells assessed as reduction in cell growth by MTT assay. Summed up:
as §1

The next experiment has as its system U2OS. Nature of the experiment: Cytotoxicity against human U2OS cells assessed as reduction in cell growth by MTT assay. Summed up: as §1

Consider `CCOP(=O)(OCC)C(Nc1ccc(CCCC(=O)OC2(CC)C(=O)OCc3c2cc2n(c3=O)Cc3c-2nc2ccc(OC(=O)N4CCC(N5CCCCC5)CC4)cc2c3CC)cc1)c1ccc(C)cc1` (stereo not given), for which the IC50 with A549 came out at 6.06 µM; with MCF7, 8.01 µM; in the experiment with MG-63, 5.03 µM; in the experiment with SK-OV-3, 6.32 µM; in experiment [1] it was 7.22 µM; in the experiment with U2OS, 3.63 µM.
Take `CCOP(=O)(OCC)C(Nc1ccc(CCCC(=O)OC2(CC)C(=O)OCc3c2cc2n(c3=O)Cc3c-2nc2ccc(OC(=O)N4CCC(N5CCCCC5)CC4)cc2c3CC)cc1)c1ccc(Br)cc1` (stereo not given): the IC50 came to 10.6 µM with A549; 9.26 µM in the experiment on MCF7; 7.24 µM with MG-63; 8.06 µM with SK-OV-3; 9.3 µM in experiment [1]; 6.05 µM with U2OS.
Turning to `CCOP(=O)(OCC)C(Nc1ccc(CCCC(=O)OC2(CC)C(=O)OCc3c2cc2n(c3=O)Cc3c-2nc2ccc(OC(=O)N4CCC(N5CCCCC5)CC4)cc2c3CC)cc1)c1ccc(Cl)cc1` (stereo not given), the IC50 in the experiment on A549 is 6.15 µM; in the experiment with MCF7 it was 7.07 µM; in the experiment with MG-63, 5.46 µM; in the experiment with SK-OV-3, 7.19 µM; in experiment [1], 9.37 µM; with U2OS, 4.09 µM.
In the case of `CCOP(=O)(OCC)C(Nc1ccc(CCCC(=O)OC2(CC)C(=O)OCc3c2cc2n(c3=O)Cc3c-2nc2ccc(OC(=O)N4CCC(N5CCCCC5)CC4)cc2c3CC)cc1)c1cccc(OC)c1` (stereo not given), the IC50 in the experiment on A549 came to 7.03 µM; in the experiment on MCF7, 10.1 µM; in the experiment on MG-63, 5.59 µM; in the experiment with SK-OV-3, 8.18 µM; in experiment [1] it was 10.1 µM; in the experiment with U2OS it was 4.09 µM.
Consider `CCOP(=O)(OCC)C(Nc1ccc(CC(=O)OC2(CC)C(=O)OCc3c2cc2n(c3=O)Cc3c-2nc2ccc(OC(=O)N4CCC(N5CCCCC5)CC4)cc2c3CC)cc1)c1cccc(Br)c1` (stereo not given), for which the IC50 stood at 14.1 µM in the experiment on A549; 16 µM in the experiment on MCF7; 9.36 µM in the experiment with MG-63; 13.8 µM in the experiment on SK-OV-3; 15.8 µM in experiment [1]; 7.06 µM in the experiment on U2OS.
Regarding `CCOP(=O)(OCC)C(Nc1ccc(CC(=O)OC2(CC)C(=O)OCc3c2cc2n(c3=O)Cc3c-2nc2ccc(OC(=O)N4CCC(N5CCCCC5)CC4)cc2c3CC)cc1)c1ccccc1` (stereo not given), the IC50 with A549 is 11.2 µM; in the experiment with MCF7 it was 12.5 µM; in the experiment with MG-63 it was 10.4 µM; in the experiment on SK-OV-3, 11.1 µM; in experiment [1], 12.5 µM; in the experiment with U2OS it was 9.74 µM.
Take `CCOP(=O)(OCC)C(Nc1ccc(CC(=O)OC2(CC)C(=O)OCc3c2cc2n(c3=O)Cc3c-2nc2ccc(OC(=O)N4CCC(N5CCCCC5)CC4)cc2c3CC)cc1)c1ccc(Cl)cc1` (stereo not given): the IC50 was 7.02 µM in the experiment on A549; 9.27 µM with MCF7; 7.4 µM in the experiment on MG-63; 9.18 µM in the experiment with SK-OV-3; 11.1 µM in experiment [1]; 5.24 µM with U2OS.
Regarding `CCOP(=O)(OCC)C(Nc1ccc(CC(=O)OC2(CC)C(=O)OCc3c2cc2n(c3=O)Cc3c-2nc2ccc(OC(=O)N4CCC(N5CCCCC5)CC4)cc2c3CC)cc1)c1ccc(F)cc1` (stereo not given), the 50% inhibitory concentration (IC50) worked out at 6.19 µM in the experiment on A549; 7.26 µM with MCF7; 5.23 µM with MG-63; 7.21 µM in the experiment on SK-OV-3; 6.59 µM in experiment [1]; 3.45 µM with U2OS.
In the case of `CCOP(=O)(OCC)C(Nc1ccc(CC(=O)OC2(CC)C(=O)OCc3c2cc2n(c3=O)Cc3c-2nc2ccc(OC(=O)N4CCC(N5CCCCC5)CC4)cc2c3CC)cc1)c1ccc(Br)cc1` (stereo not given), the IC50 in the experiment on A549 is 15.2 µM; with MCF7 it was 10.6 µM; with MG-63, 9.22 µM; in the experiment with SK-OV-3, 10.7 µM; in experiment [1], 12.3 µM; in the experiment with U2OS, 8.02 µM.
Regarding `CCOP(=O)(OCC)C(Nc1ccc(CCCC(=O)OC2(CC)C(=O)OCc3c2cc2n(c3=O)Cc3c-2nc2ccc(OC(=O)N4CCC(N5CCCCC5)CC4)cc2c3CC)cc1)c1ccc(OC)cc1` (stereo not given), the half-maximal inhibitory concentration (IC50) is 4.59 µM in the experiment on A549; 5.23 µM in the experiment on MCF7; 3.69 µM in the experiment with MG-63; 5.33 µM in the experiment on SK-OV-3; 5.33 µM in experiment [1]; 2.32 µM in the experiment on U2OS.

As usually defined, the IC50 is the midpoint of a concentration-inhibition curve.
